Screens as filed in PubChem.
A selection: hits, their analogues and other compounds. The true share with any hit is near 2.3%.
EWS-Fli block = EWS/Fli-driven NR0B1 reporter inhibitors, primary screen, A673 cells, NR0B1 luciferase, luminescence, MLPCN library; 350,000 tested, 0.67% active; inhibition, % at 12.6 µM; AID 651661, 2012; viability-normalised;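 active means mean inhibition of at least 50% after viability correction, with every replicate also passing that limit; inconclusive means mean reaches 50% but only one of two replicates passes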;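 further: firefly luciferase signal divided by Alamar Blue viability fluorescence both relative to DMSO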
TWEAK-Fn14 inh = inhibitors of TWEAK-Fn14 signaling, primary screen, luciferase reporter cells, uHTS; 360,000 tested, 2% active; TWEAK-stimulated Fn14 reporter cells, luciferase luminescence, 8 h; inhibition, % at 10 µM; in the data active means inhibition above about 50%
XiGFP reactiv = activators of inactive X chromosome reactivation, primary screen, imaging, XiGFP fibroblasts, GFP high-content imaging, set 2; 360,000 tested, 0.055% active; AID 743238, 2013; XiGFP mouse fibroblasts, % GFP-positive cells imaging, 3 d; cells co-treated with 5-aza-dC sensitizer; scaled so ellipticine positive control = 100%; activation, % at 7.58 µM;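 active means mean normalized replicate activation at least 10% and every replicate at or above 10%; inconclusive means only one of the two criteria met; inactive means mean below 10% and not all replicates reach 10%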;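 further: 0% = median of on-plate neutral control wells and 100% = ellipticine 6 µM median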
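Assay system – SV40-immortalized XiGFP fibroblast cells, line 68-5-11 · Buffer or medium – DMEM supplemented with 5-aza-dC as sensitizing agent · Dosing – one concentration, pinned · Benchmarks – positive control ellipticine, 6 µM final · Times – 3 days compound exposure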
FN deposition inh = inhibitors of fibronectin matrix deposition, primary screen, AH1F cells, Alexa488-fibronectin fluorescence, plate reader. AH1F fibroblasts, overnight. inhibition, % at 12.6 µM. 350,000 tested, 0.086% active. AID 743247, 2014;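 active means mean inhibition across replicates of 30% or more, regardless of how many single replicates reach that level; inconclusive means mean under 30% yet at least half of replicates reach 30%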;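 further: positive control wells lacked labelled fibronectin entirely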
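Material: AH1F fibroblast monolayer depositing Alexa488-labelled fibronectin into matrix / Amount: 10000 AH1F cells per well / Signal: fluorescence 485/525 nm / Medium: DMEM, 2% serum / Compound: single dose, pinned / Incubation: 1 h cell adhesion before compound, then overnight fibronectin incubation / Reagent: Alexa488-FN, 24 nM final / Read-out: inhibition of fibronectin deposition signal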
TROY signal inh = inhibitors of TROY-driven NF-kB signaling, primary screen, Q293 LMP1-TROYcd cells, NF-kB luciferase, uHTS. Q293 LMP1-TROYcd NF-kB luciferase reporter, 4 h. inhibition, % at 10 µM. 360,000 tested, 0.98% active;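 active means compounds whose plate-normalised and pattern-corrected inhibition of the luciferase reporter signal at the single screening dose is 50% or more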
LGR2 antag = inhibitors of bursicon-induced LGR2 CRE-luciferase signal, primary screen, cell-based, HEK293, CRE-luciferase reporter, bursicon stimulation | Drosophila bursicon receptor LGR2 (rickets) | bursicon-stimulated, 4 h | inhibition, % at 9.99 µM | 380,000 tested, 0.35% active | AID 720647, 2013;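 active means drop in luminescence signal, shown as inhibition above about 50% in the replicate tests, limit read from the data, passing the limit was not always enough; inconclusive means probably only some replicates passing the limit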;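 further: agonist challenge used bursicon conditioned medium at about half maximal strength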
DNA binder FP = DNA binders by acridine orange displacement, dose response, counter-screen for EWS/Fli inhibitor project, biochemical, fluorescence polarization, cherry-pick | AID 720586, 2013 | 640 tested, 2% active | AC35, µM (top dose mostly 68 µM), for inactives: at the top dose activity change, negative = DNA binding | salmon sperm DNA acridine orange fluorescence polarization | shares compounds with EWS-Fli block;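 active means fitted curve reaches a 35% signal fall AC35 below twice the sample's top valid tested dose, actives reach about 48 µM in these data; inactive means the rest, including activity in the rising direction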;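 further: lower polarization ratio signals compound binding to DNA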
* hit, by the source's call; ? = inconclusive; . = not tested or not shown.

SMILES	EWS-Fli block	TWEAK-Fn14 inh	XiGFP reactiv	FN deposition inh	TROY signal inh	LGR2 antag	DNA binder FP
COC1C(O)C(C)OC(OC2CCC3(C)C(CCC4C3C(O)CC3(C)C(C5=CC(=O)OC5)CCC43O)C2)C1O (stereo not given)	51*	86*	0	8	55*	90*	3%
O=C(O)[C@H]1[C@H](CO)[C@H]2Cn3c(ccc(-c4ccc(F)cc4)c3=O)[C@@H]1N2CC1CCCCC1	-3	.	0	.	.	-1	.
COC1C(O)C(C)OC(OC2C(Oc3cccc4c(O)c5c(=O)oc6ccc(C)c7c(=O)oc(c34)c5c67)OC(C)C(O)C2O)C1O (stereo not given)	69*	11	0	2	-4	18	-7%
O=C(Cc1ccccn1)N1CCCCN2[C@H](CO)[C@@H](c3ccc(-c4ccc(F)cc4)cc3)[C@H]2C1	-2	.	0	.	.	3	.
C=CCN1[C@@H]2CN(C(C)=O)C[C@H]1C2c1ccccc1 (stereo not given in full)	.	.	0	-2	.	.	.
O=[N+]([O-])c1ccc(N(CCO)CCO)c2c1no[n+]2[O-]	20	20	1	27	9	?	.
CCOC(=O)[C@]12Cc3c(cc(OC)c(OC)c3OC)[C@H]1N(C1CCCCC1)C(=O)c1ccccc12	48	48	1	.	45	?	.
CC(C)c1oc(=O)cc2c1[C@@H](O)[C@H]1OC(=O)[C@@]3(C)CC[C@@H](O)[C@@]2(C)C13 (stereo not given in full)	62*	50	0	2	8	67*	-3%
CSCCC(c1nnnn1Cc1ccccc1)N1CCC(n2c(=O)[nH]c3ccccc32)CC1 (stereo not given)	36	36	1	3	22	15	.
O=C1NC(=O)N(Cc2ccccc2)C(=O)/C1=C\C=C\c1ccco1	65*	11	0	9	-7	14	9%
C[C@@H]1O[C@@H](O[C@H]2C[C@@H](O)[C@]3(CO)[C@@H]4C(CC[C@]3(O)C2)[C@@]2(O)CC[C@H](C3COC(=O)C3)[C@@]2(C)C[C@H]4O)[C@H](O)[C@H](O)[C@H]1O (stereo not given in full)	72*	53*	0	11	44	73*	-16%
CC12CCC(O)CC1CCC1C2CCC2(C)C(C3=CC(=O)OC3)CCC12O (stereo not given)	67*	85*	0	6	51*	86*	-8%
CCOC(=O)[C@]12Cc3ccc(C)cc3[C@H]1N(C1CCCCC1)C(=O)c1ccccc12	59*	92*	0	26	51*	53*	15%
C[C@H]1CN([C@@H](C)CO)C(=O)CCCn2cc(nn2)CO[C@@H]1CN(C)C(=O)Oc1ccc2ccccc2c1	0	.	0	7	.	-12	.
C[C@]12CC[C@H](O)C[C@H]1CC[C@@H]1[C@@H]2C[C@@H](O)[C@]2(C)[C@@H](C3=CC(=O)OC3)CC[C@]12O	81*	56*	0	1	47	80*	-4%
O=C(O)C[C@@H]1CC[C@H]2NC[C@H](O)COC[C@@H]2O1	1	.	0	4	.	4	.
O=C(Cc1cccnc1)N1CCCCN2[C@H](CO)[C@@H](c3ccc(/C=C/c4ccccc4)cc3)[C@@H]2C1	-2	.	0	.	.	11	.
COc1ccc(-c2ccc([C@H]3[C@H](CO)N4CCCCN(C(=O)Cc5ccccc5)C[C@@H]34)cc2)cc1	.	.	0	.	.	8	.
COC(=O)[C@H]1[C@H](CO)[C@H]2Cn3c(ccc(-c4ccccc4)c3=O)[C@@H]1N2CC1CC1	-3	.	0	.	.	-9	.
CC(C)OCCCNC(=O)c1c(N)n(Cc2cccs2)c2nc3ccccc3nc12	.	30	.	.	34	.	.
O=C(Nc1ccc(OC(=O)N2CCCCC2)cc1)N1CCOCC1	76*	94*	0	-8	85*	12	-2%
Cc1cccc(N2C(=O)NC(=O)/C(=C\c3cccn3-c3ccc(Cl)cc3)C2=O)c1	.	61*	.	.	30	60*	.
COCC#Cc1ccc([C@@H]2[C@@H](CO)N3CCCCN(C(=O)Cc4ccccn4)C[C@@H]23)cc1	-12	.	0	.	.	5	.
CCN(CC)c1ccc(N=Cc2c(O)n(CCc3ccc(OC)c(OC)c3)c(=O)[nH]c2=O)cc1	.	52*	6	-3	38	51*	.
O=C1NC(=O)N(Cc2ccco2)C(=O)/C1=C/C=C/c1ccco1	61*	35	0	6	14	2	-1%
SMILES	EWS-Fli block	TWEAK-Fn14 inh	XiGFP reactiv	FN deposition inh	TROY signal inh	LGR2 antag	DNA binder FP
C[C@]12CC[C@H](O)C[C@H]1CC[C@@H]1[C@@H]2CC[C@]2(C)[C@@H](C3=CC(=O)OC3)CC[C@]12O	67*	75*	0	15	49	84*	3%
Cc1ccccc1-c1ccc([C@H]2[C@H]3CN(C(=O)Cc4ccccn4)CCCCN3[C@H]2CO)cc1	3	.	0	.	.	-16	.
C[C@@H]1CN([C@H](C)CO)C(=O)CCCn2cc(nn2)CO[C@@H]1CN(C)C(=O)Oc1ccc2ccccc2c1	0	.	0	7	.	18	.
Cc1cccc(C)c1-n1nnnc1C(CCc1ccccc1)N1CCC2(CC1)C(=O)NCN2c1ccccc1 (stereo not given)	21	31	0	1	67*	20	.
CN(C)Cc1ccccc1OC(=O)N(C)C	.	-2	.	.	-7	.	.
O=C(Cc1cccnc1)N1CCCCN2[C@H](C1)[C@@H](c1ccc(C#CC3(O)CCCC3)cc1)[C@@H]2CO	-5	.	0	.	.	5	.
C=C1C(=O)OC2C1CCC(C)C1(O)C=CC(=O)C21C (stereo not given)	62*	66*	.	.	-17	40	-9%
CN1C(=O)C(C2c3ccccc3C(=O)N2Cc2ccccc2)C(=O)N(C)C1=O (stereo not given)	.	11	.	.	51*	.	.
CC(=O)OC1CC(OC2C(O)CC(OC3C(O)CC(OC4CCC5(C)C(CCC6C5CC(O)C5(C)C(C7=CC(=O)OC7)CCC65O)C4)OC3C)OC2C)OC(C)C1OC1OC(CO)C(O)C(O)C1O (stereo not given)	65*	78*	0	1	36	88*	-10%
